pEC50, pKi: −log10 of the molar value. Values joined by “and” are separate entries in the source; they are usually repeats but may differ in a detail not shown here. Equal values may be shown once. Active and inactive are the calls of the source. The rule behind the calls is not given here.
Legend:
[1] = target: T1, Adenosine receptor A1 (Homo sapiens) (UniProt P30542); test: Modulation of human adenosine A1 receptor expressed in CHO-K1 cells assessed as stabilization of [125I]ABA-receptor-G protein ternary complex at 50 uM by dissociation kinetic assay; format: cell-based
T1 sequence (whole entry): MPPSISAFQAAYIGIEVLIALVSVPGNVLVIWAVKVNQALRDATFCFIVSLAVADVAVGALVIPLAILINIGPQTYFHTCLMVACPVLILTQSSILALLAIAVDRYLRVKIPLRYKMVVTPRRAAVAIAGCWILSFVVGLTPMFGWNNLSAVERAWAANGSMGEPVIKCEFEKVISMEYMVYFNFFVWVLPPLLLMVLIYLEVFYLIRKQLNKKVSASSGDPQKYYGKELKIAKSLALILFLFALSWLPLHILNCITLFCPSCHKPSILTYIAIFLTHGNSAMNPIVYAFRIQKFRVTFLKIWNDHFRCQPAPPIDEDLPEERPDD
In short: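 CHO-K1 membranes with human A1AR (10 µg) equilibrated 90 min at room temperature with 0.5 nM [125I]-ABA in 10 mM HEPES pH 7.2, 0.5 mM MgCl2, 1 U/mL ADA. Modulator (0.1-50 µM final) added for 30 min. Dissociation started with 100 µM BW-1433 plus 25 µM GTPγS for 10 min, then filtration and counting. K-score = 100×(B−Bo)/(Beq−Bo); n = 3. EC50 from variable-slope sigmoidal fit.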

Adenosine receptor A1 [2] = target: T2, Adenosine receptor A1 (Homo sapiens, UniProt P30542); test: Modulation of human adenosine A1 receptor expressed in CHO-K1 cells assessed as allosteric effect on [125I]ABA dissociation; format: cell-based
T2 sequence (P30542 whole entry): T1 sequence (whole entry)

[3] = target: T1, Adenosine receptor A1 (Homo sapiens); test: Displacement of [3H]CPX from human adenosine A1 receptor expressed in CHO-K1 cells at 50 uM; format: cell-based
In short: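 Incubated with 2 nM [3H]CPX and 50 µM modulator (final) for 90 min at room temperature. Nonspecific binding defined with 100 µM NECA. Filtration and scintillation counting; triplicate, given as % inhibition versus control.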

[4] = target: T1, Adenosine receptor A1 (Homo sapiens); test: (§1) Antagonist activity at human adenosine A1 receptor expressed in FlpIn-CHO cells assessed as inhibition of R-PIA-mediated ERK1/2 phosphorylation; format: functional, cell-based
[5] = target: T1, Adenosine receptor A1 (Homo sapiens); test: Inverse agonist activity at human adenosine A1 receptor assessed as reduction of inhibition of R-PIA-mediated [35S]GTPgammaS binding to G protein; format: functional
In short: (§2)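 Membranes (15 µg) from CHO FlpIn cells stably expressing human A1AR. Preincubated 60 min at 30 °C in 10 mM HEPES, 100 mM NaCl, 10 mM MgCl2, pH 7.4, with 10 µM GDP, R-PIA (0.01 nM - 1 µM) ± increasing modulator concentrations. [35S]GTPγS (100 pM) then added for another 30 min at 30 °C. Filtration and scintillation counting; three experiments in duplicate.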

Adenosine receptor A1 [6] = target: T2, Adenosine receptor A1; test: Antagonist activity at human adenosine A1 receptor expressed in CHO-K1 cells assessed as reduction of [3H]CCPA specific equilibrium binding; format: cell-based
Adenosine receptor A1 [7] = target: T2, Adenosine receptor A1; test: as §1; format: functional, cell-based; conditions: read-out: pA2 (converted)
Adenosine receptor A1 [8] = target: T2, Adenosine receptor A1; test: Antagonist activity at human adenosine A1 receptor assessed as inhibition of R-PIA-mediated [35S]GTPgammaS binding to G protein; format: functional; conditions: read-out: pA2 (converted); in short: as §2

Structure (SMILES)	Activity [1]	pEC50 (Adenosine receptor A1 [2])	inhibition [3]	also measured
Nc1nccnc1C(=O)NNS(=O)(=O)c1ccc(Cl)cc1	< 5%			
Nc1nccnc1C(=O)N/N=C/c1ccc(Cl)cc1	< 5%			
COc1cccc(-c2cc3c(c(N)c2C#N)c(=O)oc2ccccc23)c1	< 5%			
Nc1ccccc1C(=O)NNc1ccccc1Cl	< 5%			
Nc1ccc(Cl)cc1C(=O)NCc1ccccn1	< 5%			
Nc1nccnc1C(=O)N/N=C/c1ccco1	< 5%			
Nc1c2c(=O)cc(-c3ccccc3)[nH]c2nn1-c1ccccc1	< 5%			
NC(=O)c1ncccc1C(=O)O	< 5%			
Nc1ccccc1C(=O)N/N=C/c1ccc2c(c1)OCO2	< 5%			
Nc1scc2c(C(=O)O)nn(-c3ccccc3)c(=O)c12		5.01		
Nc1nccnc1C(=O)N/N=C/c1ccc(C(F)(F)F)cc1	< 5%			
Nc1ccc(Cl)cc1C(=O)NCc1ccncc1	< 5%			
COc1ccc(-n2nc(C(=O)O)c3csc(N)c3c2=O)cc1	55.8%	5.59	29.5%	Activity [4]: inactive
NC(=O)c1cc(Cl)c(Cl)cc1C(N)=O	< 5%			
CCOC(=O)c1nn(-c2ccc(OC(C)=O)cc2)c(=O)c2c(N)scc12	66.6%	5.60	48.9%	Kb (Adenosine receptor A1 [7]): 0.0398 µM
Nc1cc(Cl)ccc1C(=O)N1CCSCC1	6%			
Nc1[nH]nc2[nH]c(-c3ccccc3)cc(=O)c12	< 5%			
Nc1ccccc1C(=O)NC1CCCCNC1=O (stereo not drawn)	< 5%			

Now from value to compound, other results behind:

Activity [1]	pEC50 (Adenosine receptor A1 [2])	inhibition [3]	Structure (SMILES)	also measured
< 5%			Cc1nn(-c2ccccc2)c2nc(N)c(C(N)=O)cc12	
19.6%	4.89	73.4%	CCOC(=O)c1nn(-c2ccc([N+](=O)[O-])cc2)c(=O)c2c(N)scc12	Activity [4]: inactive
< 5%			CCOC(=O)c1cnn(C)c1N	
69.2%	5.24	100%	CCOC(=O)c1nn(-c2cccc(Cl)c2)c(=O)c2c(N)scc12	Activity [5]: Dose-dependent effect; pKi (Adenosine receptor A1 [6]): 8.24; Kb (Adenosine receptor A1 [7]): 0.002 µM; Kb (Adenosine receptor A1 [8]): 0.00794 µM
68.5%	5.31	21.5%	CCOC(=O)c1nn(-c2ccc(OS(=O)(=O)C(F)(F)F)cc2)c(=O)c2c(N)scc12	Activity [4]: inactive
< 5%			NC(=O)c1nnc2ccccc2c1N	
81%	5.08	77.2%	CCOC(=O)c1nn(-c2ccc(C(F)(F)F)cc2)c(=O)c2c(N)scc12	Activity [4]: inactive
59%	5.01	23%	CCOC(=O)c1nn(-c2ccc(C(C)(C)C)cc2)c(=O)c2c(N)scc12	Activity [4]: inactive
< 5%			CCOC(=O)c1c(C)nsc1N	
< 5%			CCOC(=O)c1c(N)sc2c1-c1ccccc1C2	
68.6%	5.37	92.5%	CCOC(=O)c1nn(-c2ccc(OC)cc2)c(=O)c2c(N)scc12	Kb (Adenosine receptor A1 [7]): 0.2 µM
< 5%			NNC(=O)c1nccnc1N	
< 5%			CCOC(=O)c1cn[nH]c1N	
66.1%	5.57	32%	CCOC(=O)c1nn(-c2cccc(C(F)(F)F)c2)c(=O)c2c(N)scc12	Activity [4]: inactive
33.2%	4.95	50.3%	Cc1sc(N)c(C(=O)c2cccs2)c1C	Activity [4]: inactive
11%			CCOC(=O)c1cnc(SCC(=O)c2cc(Cl)c(Cl)s2)nc1N	
< 5%			NC(=O)c1nnn(Cc2ccc(F)cc2)c1N	
80.3% and 80%	5.40	32.3%	Cc1c(C(=O)Nc2ccccc2)sc(N)c1C(N)=O	Activity [4]: inactive
< 5%			Cc1nc2ccccc2c(C(=O)O)c1N	
75.9%	5.15	65.8%	CCOC(=O)c1nn(-c2ccc(O)cc2)c(=O)c2c(N)scc12	Kb (Adenosine receptor A1 [7]): 0.0398 µM
< 5%			CSc1nc(C(N)=O)c(N)s1	
65.4%	5.15	100%	CCOC(=O)c1nn(-c2ccc(I)cc2)c(=O)c2c(N)scc12	Kb (Adenosine receptor A1 [7]): 0.0794 µM
5%			COc1ccc(-n2nc(C(=O)OC(C)(C)C)c3csc(N)c3c2=O)cc1	
60.4%	4.87	22.8%	CCOC(=O)c1nn(-c2ccccc2)c(=O)c2c(N)scc12	Kb (Adenosine receptor A1 [7]): 0.0158 µM
< 5%			NC(=O)c1nnn(Cc2ccc(Cl)cc2)c1N	

— ChEMBL document CHEMBL1140091, “2-aminothienopyridazines as novel adenosine A1 receptor allosteric modulators and antagonists” (J Med Chem, 2008)
